Laboratory results taken from ChEMBL document CHEMBL4265873, “Design and discovery of silybin analogues as antiproliferative compounds using a ring disjunctive - Based, natural product lead optimization approach” (Eur J Med Chem, 2017).
The source made the active and inactive calls. The rule behind the calls is not given here.

How the values were obtained:
2008 [1] = experiment: Induction of cell cycle arrest in human OV2008 cells assessed as cell accumulation at G1 phase at 4 uM incubated for 12 hrs by propidium iodide staining based flow cytometry (reference value: 79.1%); assay type: functional
How it was run: (§1)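 OV2008 cells were plated at 1x10^6 cells/well and incubated with 0, 2 or 4 µM for 12 h. Cells were trypsinised, washed and resuspended in ice-cold PBS, then stained with propidium iodide for at least 15 min. Phase distribution was measured by flow cytometry. Means ± SD of three independent experiments in triplicate.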

A2780 [2] = experiment: Induction of apoptosis in human A2780 cells assessed as apoptosis cells level at 2 uM incubated for 12 hrs by Alexa Fluor 488 annexin V and mito-tracker red CMXRos dye staining based flow cytometry (reference value: 0.0%); assay type: functional
How it was run: (§2)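 Cells in complete medium were treated with 0, 2 or 4 µM for 12 h, then trypsinised. They were stained with MitoTracker Red (4 µL of 10 µM working solution per 1 mL of cells) for 30 min at 37 °C under 5% CO2. Cells were then resuspended in annexin-binding buffer with Alexa Fluor 488 annexin V for 15 min. Flow cytometry emission read at 530 and 585 nm. Two independent experiments, each in triplicate.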

2008 [3] = experiment: Induction of morphological changes in human OV2008 cells at 1 to 4 uM incubated for 68 hrs; assay type: functional, cell-based
How it was run: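 OV2008 and A2780 cells, with CHO alongside, were exposed to 0, 1, 2 or 4 µM for 68 h. Each triplicate treatment was photographed at 20X under an inverted microscope to assess morphology.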

2008 [4] = experiment: Induction of cell cycle arrest in human OV2008 cells assessed as cell accumulation at S phase at 4 uM incubated for 12 hrs by propidium iodide staining based flow cytometry (reference value: 5.2%); assay type: functional; how it was run: as §1
ZR-75-1 = experiment: Cytotoxicity in human ZR-75-1 cells assessed as reduction in cell viability incubated for 68 hrs by MTT assay; assay type: functional, cell-based; settings: ZR-75-1, 68 h
How it was run: (§3)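 Cells were trypsinised and seeded at 5x10^3 cells/well. Compound was added at 0, 0.1, 0.3, 1, 3, 10, 30 and 100 µM for 68 h. MTT (4 mg/mL solution) was then added for 4 h, and the formazan was dissolved in DMSO. Absorbance read at 570 nm. IC50 was derived from % survival across the eight concentrations. Mean ± SD of three independent experiments, each in triplicate.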

A2780 [5] = experiment: Reduction in mitochondrial potential in human A2780 cells at 2 uM incubated for 12 hrs by Alexa Fluor 488 annexin V and mito-tracker red CMXRos dye staining based flow cytometry; assay type: functional, cell-based; how it was run: as §2
[6] = Selectivity index, ratio of IC50 for cytotoxicity in CHO cells incubated for 68 hrs by MTT assay to IC50 for cytotoxicity in human A2780 cells incubated for 68 hrs by MTT assay; assay type: toxicity, cell-based; settings: Chinese hamster (CHO cells), CHO cells versus A2780 cells, read-out: Ratio IC50
BT-20 = experiment: Cytotoxicity in human BT20 cells assessed as reduction in cell viability incubated for 68 hrs by MTT assay; assay type: functional, cell-based; settings: BT-20, 68 h; how it was run: as §3
OV2008 (Homo sapiens) = experiment: Induction of cell cycle arrest in human OV2008 cells assessed as increase in cell accumulation at subG1 phase at 2 to 4 uM incubated for 12 hrs by propidium iodide staining based flow cytometry
2008 [7] = experiment: Reduction in alpha-tubulin expression human OV2008 cells at 2 to 4 uM measured after overnight incubation by Western blot analysis; assay type: functional, cell-based
2008 [8] = experiment: Induction of cell cycle arrest in human OV2008 cells assessed as increase in cell accumulation at subG1 phase at 2 to 4 uM incubated for 12 hrs by propidium iodide staining based flow cytometry; assay type: functional; how it was run: as §1
2008 [9] = experiment: Induction of cell cycle arrest in human OV2008 cells assessed as cell accumulation at subG1 phase at 4 uM incubated for 12 hrs by propidium iodide staining based flow cytometry (reference value: 11.3%); assay type: functional; how it was run: as §1
2008 [10] = experiment: Inhibition of cell proliferation of human OV2008 cells at 1 to 8 uM incubated for 10 to 50 hrs; assay type: functional, cell-based
How it was run: (§4)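 OV2008 or A2780 cells were seeded at low density (1x10^3 cells/well) and given 0, 2, 4 or 8 µM. Live-cell images were taken every 2 h for up to 48 h. Confluence at each time point was quantified with a confluence mask and plotted as timeline curves. Means ± SD of three independent experiments.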

MDA-MB-231 = experiment: Cytotoxicity in human MDA-MB-231 cells assessed as reduction in cell viability incubated for 68 hrs by MTT assay; assay type: functional, cell-based; settings: MDA-MB-231, 68 h; how it was run: as §3
2008 [11] = experiment: Induction of cell cycle arrest in human OV2008 cells assessed as cell accumulation at subG1 phase at 2 uM incubated for 12 hrs by propidium iodide staining based flow cytometry (reference value: 11.3%); assay type: functional; how it was run: as §1
2008 [12] = experiment: Induction of cell cycle arrest in human OV2008 cells assessed as cell accumulation at G2 phase at 4 uM incubated for 12 hrs by propidium iodide staining based flow cytometry (reference value: 2.5%); assay type: functional; how it was run: as §1
CHO = experiment: Cytotoxicity in CHO cells assessed as reduction in cell viability incubated for 68 hrs by MTT assay; assay type: cell-based; settings: Cricetulus griseus; how it was run: as §3
2008 [13] = experiment: Induction of cell cycle arrest in human OV2008 cells assessed as cell accumulation at G1 phase at 2 uM incubated for 12 hrs by propidium iodide staining based flow cytometry (reference value: 79.1%); assay type: functional; how it was run: as §1
2008 [14] = experiment: Reduction in mitochondrial potential in human OV2008 cells at 2 uM incubated for 12 hrs by Alexa Fluor 488 annexin V and mito-tracker red CMXRos dye staining based flow cytometry; assay type: functional, cell-based; how it was run: as §2
2008 [15] = experiment: Induction of apoptosis in human OV2008 cells assessed as apoptosis cells level at 4 uM incubated for 12 hrs by Alexa Fluor 488 annexin V and mito-tracker red CMXRos dye staining based flow cytometry (reference value: 19.6%); assay type: functional; how it was run: as §2
HEK293 = experiment: Cytotoxicity in HEK293 cells assessed as reduction in cell viability incubated for 68 hrs by MTT assay; assay type: cell-based; settings: Homo sapiens, HEK293, 68 h; how it was run: as §3
A2780 [16] = experiment: Inhibition of cell proliferation of human A2780 cells at 1 to 8 uM incubated for 10 to 50 hrs; assay type: functional, cell-based; how it was run: as §4
[17] = Selectivity index, ratio of IC50 for cytotoxicity in human CRL1459 cells incubated for 68 hrs by MTT assay to IC50 for cytotoxicity in human OV2008 cells incubated for 68 hrs by MTT assay; assay type: toxicity, cell-based; settings: CRL1459 cells versus OV2008 cells, read-out: Ratio IC50
DU-145 = experiment: Cytotoxicity in human DU145 cells assessed as reduction in cell viability incubated for 68 hrs by MTT assay; assay type: functional, cell-based; settings: DU-145, 68 h; how it was run: as §3
Homo sapiens = species on record: Homo sapiens; experiment: Inhibition of tubulin alpha in human OV2008 cells assessed as induction of disturbance in cellular microtubule shape and integrity at 2 to 4 uM after overnight incubation by immunofluorescence analysis; assay type: cell-based
2008 [18] = experiment: Induction of cell cycle arrest in human OV2008 cells assessed as cell accumulation at S phase at 2 uM incubated for 12 hrs by propidium iodide staining based flow cytometry (reference value: 5.2%); assay type: functional; how it was run: as §1
A2780 [19] = experiment: Potency index, ratio of IC50 for silybin to IC50 for test compound for cytotoxicity in human A2780 cells assessed as reduction in cell viability incubated for 68 hrs by MTT assay; assay type: functional
[20] = Cytotoxicity in human CRL1459 cells assessed as reduction in cell viability incubated for 68 hrs by MTT assay; assay type: cell-based; how it was run: as §3

In the case of `O=C(/C=C/c1cccc(OCc2ccccc2)c1)c1ccc(O)cc1`, the Activity 2008 [1] is reported as 45.3%, the Activity (A2780 [2]) is reported as 37.3% and the Activity 2008 [3] is reported as “Active”. The Activity 2008 [4] was 5.2%, the IC50 (ZR-75-1) was 4.9 µM and the Activity (A2780 [5]) was “Active”. The selectivity ratio at 68 h [6] was 6 to 30, the IC50 (BT-20) was 5.1 µM and the Activity (OV2008 (Homo sapiens)) was “Dose-dependent effect”. The Activity 2008 [7] was “Active”, the Activity 2008 [8] was “Dose-dependent effect” and the Activity 2008 [9] was 33.9%. For the same compound, the inhibition 2008 [10] was “Active”, the IC50 (MDA-MB-231) was 2.9 µM and the Activity 2008 [11] was 25.5%. It also gave an Activity 2008 [12] of 1.9%, an IC50 (CHO) of 8.1 µM and an Activity 2008 [13] of 58.4%. The Activity 2008 [14] was “Active”, the Activity 2008 [15] was 42.5% and the IC50 (HEK293) was 5.4 µM. The inhibition (A2780 [16]) was “Active”, the selectivity ratio at 68 h [17] was 6 to 30 and the IC50 (DU-145) was 6.3 µM. The inhibition (Homo sapiens) was “Active”, the Activity 2008 [18] was 4.4% and the “Ratio IC50” value (A2780 [19]) was 30 - 200. The IC50 [20] was 8.5 µM.
